Compound activity from PubChem BioAssay.
Shown is part of a subset that was picked to be rich in hits.
A1 apoptosis 2 = A1 inhibition read as caspase activation; 24,000 tested, under 10 active; caspase activation, % (concentration not given with the values); MEF A1-2A-BIM cells, caspase-Glo luminescence, 3 h; percent of clofoctol response, DMSO zero; in the data active means caspase activation above about 5.9%
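Material: mouse embryonic fibroblasts co-expressing A1 and BIM (A1-2A-BIM), primed for A1 dependence / Quantity: 2500 cells/well / Buffer or medium: RPMI-1640 growth medium with 10% FBS / Doses: 50 nL compound per well, pinned / Schedule: 3 h compound exposure at 37 °C / Signal: Caspase-Glo luminescence (DEVD substrate) / Measure: Caspase-3/7 activation, seen as rise in luminescence signal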
INS-1E ATP HTS = preserves ATP levels in cytokine-treated INS-1E cells; INS-1E cytokine-induced death, ATP luminescence, 48 h; normalised: neutral wells 0, positive control 100; protection from cytokine-induced ATP loss, % at 10 µM; hit rate 0.1% among 20,000; AID 488910;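 active means mean replicate protection from cytokine-induced ATP loss at least 50% and at least 75% of replicates each reaching 50%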
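Assay system: INS-1E rat insulinoma cells. Amount: 8000 cells per well. Medium: phenol-red-free RPMI with 5% fetal bovine serum. Reagent: IL-1β, TNF-α and IFN-γ cytokine mix. Doses: one compound concentration, pin transfer. Schedule: 48 h co-treatment, 10 min post-lysis read. Detection: CellTiter-Glo luminescence measuring cellular ATP.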
T cruzi intra = intracellular Trypanosoma cruzi inhibition; activity score (inhibition), % at 5.01 µM; hit rate 4.9% among 22,000; AID 651903; intracellular Trypanosoma cruzi in host cells, plate reader; in the data active means activity score above about 55%;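 further: parasites and compound incubated about four days before reading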
A number is an active result.

What do the screens show for `O=C(O)CCCCCC(=O)N/N=C/c1ccc(N(c2ccccc2)c2ccccc2)cc1`?
A1 apoptosis 2: inactive

What do the screens show for `O=C(CCCCCCC(=O)Nc1ccccc1O)NN=C1CCCCCC1`?
A1 apoptosis 2: inactive; INS-1E ATP HTS: inactive; T cruzi intra: inactive

Results for C[C@@H]1CCCCO[C@@H](CN(C)Cc2ccc(Cl)c(Cl)c2)[C@@H](C)CN([C@H](C)CO)C(=O)c2cc(NC(=O)c3ccccc3)ccc2O1 ?
A1 apoptosis 2: inactive; INS-1E ATP HTS: inactive; T cruzi intra: 65

How did C[C@@H]1CN([C@@H](C)CO)C(=O)c2cc(NS(=O)(=O)c3ccc(F)cc3)ccc2O[C@H]1CN(C)Cc1ccc(C(=O)Nc2ccccc2N)cc1 do in these assays?
A1 apoptosis 2: inactive; INS-1E ATP HTS: inactive; T cruzi intra: 57

Results for O=C(O)CCCCCC(=O)N/N=C/c1cc(Br)ccc1O ?
A1 apoptosis 2: inactive; INS-1E ATP HTS: inactive; T cruzi intra: inactive

What do the screens show for `C[C@H](CO)N1C[C@H](C)[C@H](CN(C)Cc2ccc(C(=O)Nc3ccccc3N)cc2)Oc2c(NC(=O)Nc3cccc4ccccc34)cccc2C1=O`?
A1 apoptosis 2: inactive

How did O=C(N/N=C/c1ccc(-c2ccccc2)c(F)c1)c1ccccc1O do in these assays?
A1 apoptosis 2: inactive; INS-1E ATP HTS: inactive; T cruzi intra: inactive

How did C[C@@H]1CCCCO[C@H](CN(C)Cc2ccc(Cl)c(Cl)c2)[C@@H](C)CN([C@@H](C)CO)C(=O)c2cc(NC(=O)NC3CCCCC3)ccc2O1 do in these assays?
A1 apoptosis 2: inactive

What do the screens show for `C[C@@H]1CCCCO[C@H](CN(C)Cc2ccc(Cl)c(Cl)c2)[C@@H](C)CN([C@H](C)CO)C(=O)c2cc(NS(=O)(=O)c3ccc(F)cc3)ccc2O1`?
INS-1E ATP HTS: inactive; T cruzi intra: 65.5

How did Cc1ccc(S(=O)(=O)N(C)C[C@@H]2Oc3ccc(NC(=O)Nc4ccc(C(F)(F)F)cc4)cc3C(=O)N([C@H](C)CO)C[C@@H]2C)cc1 do in these assays?
A1 apoptosis 2: inactive; INS-1E ATP HTS: inactive; T cruzi intra: inactive

How did C[C@H]1CN([C@@H](C)CO)C(=O)Cc2cc(NS(=O)(=O)c3ccc(Cl)cc3)ccc2O[C@H]1CN(C)S(=O)(=O)c1ccc(Cl)cc1 do in these assays?
A1 apoptosis 2: inactive; INS-1E ATP HTS: inactive; T cruzi intra: inactive

What do the screens show for `C[C@@H]1CN([C@H](C)CO)C(=O)Cc2cc(N(C)C)ccc2O[C@H]1CN(C)Cc1ccc(C(=O)Nc2ccccc2N)cc1`?
INS-1E ATP HTS: inactive; T cruzi intra: 68.8

How did Cc1noc(C)c1S(=O)(=O)Nc1ccc2c(c1)CC(=O)N([C@@H](C)CO)C[C@@H](C)[C@@H](CN(C)Cc1ccc(C(F)(F)F)cc1)O2 do in these assays?
A1 apoptosis 2: inactive; INS-1E ATP HTS: inactive; T cruzi intra: inactive

What do the screens show for `C[C@@H]1CN([C@H](C)CO)C(=O)Cc2cc(NC(=O)Nc3ccc(C(F)(F)F)cc3)ccc2O[C@@H]1CN(C)Cc1ccc(C(=O)Nc2ccccc2N)cc1`?
A1 apoptosis 2: inactive; INS-1E ATP HTS: inactive; T cruzi intra: 83

Results for COc1cc(Br)cc(/C=N/NC(=O)c2ccccc2O)c1O ?
A1 apoptosis 2: inactive; INS-1E ATP HTS: inactive; T cruzi intra: 79

What do the screens show for `C[C@H]1CN([C@@H](C)CO)C(=O)c2cccc(NS(=O)(=O)c3cn(C)cn3)c2O[C@H]1CN(C)Cc1ccc(Oc2ccccc2)cc1`?
INS-1E ATP HTS: inactive; T cruzi intra: inactive

Results for COC(=O)CCCCCCC(=O)NN ?
INS-1E ATP HTS: inactive; T cruzi intra: inactive

Results for C[C@@H]1CN([C@H](C)CO)C(=O)Cc2cc(NC(=O)Nc3cccc4ccccc34)ccc2O[C@H]1CN(C)Cc1ccc(Cl)c(Cl)c1 ?
INS-1E ATP HTS: inactive; T cruzi intra: inactive

Results for COc1ccc(S(=O)(=O)Nc2ccc3c(c2)C(=O)N([C@H](C)CO)C[C@@H](C)[C@@H](CN(C)Cc2ccc(Oc4ccccc4)cc2)O3)cc1 ?
INS-1E ATP HTS: inactive; T cruzi intra: inactive

How did C[C@@H]1CN([C@@H](C)CO)C(=O)c2cc(NS(=O)(=O)c3cccs3)ccc2O[C@H]1CN(C)S(=O)(=O)c1ccc(F)cc1 do in these assays?
A1 apoptosis 2: inactive; INS-1E ATP HTS: inactive; T cruzi intra: 62

How did CCOc1cccc(/C=N/NC(=O)c2ccccc2O)c1OCC do in these assays?
A1 apoptosis 2: inactive; INS-1E ATP HTS: inactive; T cruzi intra: inactive

What do the screens show for `C[C@H]1CN([C@@H](C)CO)C(=O)Cc2cc(NC(=O)Cc3ccccc3)ccc2O[C@H]1CN(C)Cc1ccc(C(=O)Nc2ccccc2N)cc1`?
A1 apoptosis 2: inactive
